Laboratory results taken from ChEMBL document CHEMBL1127455, “8-Azaxanthine derivatives as antagonists of adenosine receptors” (J Med Chem, 1994).
pKi: −log10 of the molar value.

Columns and labels:
Adenosine receptor A1 [1] = target: T1, Adenosine receptor A1 (Bos taurus, UniProt P28190); test: Affinity to A1 adenosine receptor was measured by the displacement of […] in bovine brain cortical membrane; assay type: cell membranes
T1 sequence (P28190 whole entry): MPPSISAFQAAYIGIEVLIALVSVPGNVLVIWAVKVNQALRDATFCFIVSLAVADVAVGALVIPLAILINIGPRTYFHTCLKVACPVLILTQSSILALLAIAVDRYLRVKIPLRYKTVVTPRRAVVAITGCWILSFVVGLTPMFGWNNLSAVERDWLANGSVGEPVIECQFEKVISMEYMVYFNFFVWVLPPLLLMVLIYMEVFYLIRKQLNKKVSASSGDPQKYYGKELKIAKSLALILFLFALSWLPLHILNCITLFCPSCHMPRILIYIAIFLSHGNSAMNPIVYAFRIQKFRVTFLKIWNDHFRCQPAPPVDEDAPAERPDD
Summary of the method: (§1)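 Bovine cerebral cortex was homogenized in ice-cold 0.32 M sucrose with protease inhibitors and spun at 1000g, then 48000g, at 4 °C. The pellet was treated with adenosine deaminase (2 units/mL) at 37 °C for 60 min. Membranes (0.2-0.3 mg protein) were incubated in triplicate with about 1.2 nM [³H]CHA in Tris-HCl pH 7.7 with MgCl₂ at 25 °C for 45 min. Nonspecific binding was defined with 50 μM R-PIA. Binding was ended by GF/C filtration. Compounds were added in DMSO (2% solvent), up to 30 μM. IC50 was read from semilog plots, and Ki was derived using Kd 10.5 nM.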

[2] = target: Adenosine receptor A2a (Bos taurus); test: Affinity to A2 adenosine receptor was measured by the displacement of [3H]-CGS- 21680 in bovine brain striatal membrane
Bos taurus = organism: Bos taurus; test: Ratio between the Ki values of A2 and A1 receptors
[3] = test system: Adenosine A2 receptor (Bos taurus); test: Displacement of [3H]-CGS- 21680 from A2 adenosine receptor in bovine brain striatal membrane at […]; conditions: Striatum
Adenosine receptor A1 [4] = target: T1, Adenosine receptor A1; test: Affinity for A1 adenosine receptor by displacement of […] in bovine brain cortical membrane; d= Inactive at highest tested concentration 30 uM; assay type: tissue-based; summary of the method: as §1

pKi (Adenosine receptor A1 [1])	pKi [2]	Ratio (Bos taurus)	inhibition [3] [%]	Ki (Adenosine receptor A1 [4])	SMILES
4.44	3.60	6.9			Cn1c(=O)c2nn(C3CCCCC3)nc2n(C)c1=O
				Not Active	Cn1c(=O)c2c(nnn2C)n(C)c1=O
4.64	5.08	0.36			Cn1c(=O)c2c(nnn2C2CCCCC2)n(C)c1=O
3.94					Cn1c(=O)c2c(nnn2C2CCCCC2O)n(C)c1=O (centres undefined)
4.74	5.35	0.25			Cn1c(=O)c2c(nnn2C2CC3CCC2C3)n(C)c1=O (centres undefined)
				Not Active	Cn1c(=O)c2nn(C3CCCCC3O)nc2n(C)c1=O (centres undefined)
4.51	4.31	1.6			Cn1c(=O)c2nn(C3CC4CCC3C4)nc2n(C)c1=O (centres undefined)
4.96	3.53	26			Cn1c(=O)c2c(nnn2C2CCCC2)n(C)c1=O
3.96	4.24	0.5			Cn1c(=O)c2nn(C3CCCC3)nc2n(C)c1=O

The next lines start with the molecule.

SMILES	pKi (Adenosine receptor A1 [1])	pKi [2]	Ratio (Bos taurus)	inhibition [3] [%]	Ki (Adenosine receptor A1 [4])
CCCn1c(=O)c2nn(-c3ccc(Cl)cc3N)nc2n(CCC)c1=O	5.82				
CCCn1c(=O)c2nn(C3CCCCC3O)nc2n(CCC)c1=O (centres undefined)	5.85			20	
Cn1c(=O)c2nn[nH]c2n(C)c1=O					Not Active
CCCn1c(=O)c2nn(C3CCCCC3)nc2n(CCC)c1=O	5.80	4.66	13		
Cn1c(=O)c2c(ncn2C)n(C)c1=O [CAFFEINE]	4.54				
CCCn1c(=O)c2c(nnn2C2CCCCC2O)n(CCC)c1=O (centres undefined)	5.74	4.87	7.5		
CCCn1c(=O)c2c(nnn2C2CCCC2)n(CCC)c1=O	6.47	5.00	29		
CCCn1c(=O)c2c(nnn2C2CCCCC2)n(CCC)c1=O	5.96				
Cn1nc2c(=O)n(C)c(=O)n(C)c2n1		4.28			Not Active
Cn1c(=O)c2c(nnn2-c2ccc(Cl)cc2N)n(C)c1=O	4.85				
CCCn1c(=O)c2c(nnn2-c2ccc(Cl)cc2N)n(CCC)c1=O	4.36				
CCCn1c(=O)c2nn(C3CCCC3)nc2n(CCC)c1=O	5.89	4.89	10		
Cn1c(=O)c2nn(-c3ccc(Cl)cc3N)nc2n(C)c1=O	4.62				
